{
  "source": "ChEMBL document CHEMBL4396973",
  "about": "“Design and development of a series of borocycles as selective, covalent kallikrein 5 inhibitors” (Bioorg Med Chem Lett, 2019)",
  "key": {"Kallikrein-5": {"molecular_target": "T1, Kallikrein-5 (Homo sapiens, UniProt Q9Y337)", "T1 sequence (Q9Y337 whole entry)": "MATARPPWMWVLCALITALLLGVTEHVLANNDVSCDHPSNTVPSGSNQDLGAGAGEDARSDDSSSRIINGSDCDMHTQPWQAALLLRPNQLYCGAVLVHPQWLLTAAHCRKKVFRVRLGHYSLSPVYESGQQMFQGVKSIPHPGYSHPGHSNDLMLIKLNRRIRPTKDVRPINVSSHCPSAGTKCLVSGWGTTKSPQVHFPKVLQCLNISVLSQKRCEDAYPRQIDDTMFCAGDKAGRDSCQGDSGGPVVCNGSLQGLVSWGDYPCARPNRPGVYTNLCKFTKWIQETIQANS", "assay": "Inhibition of human recombinant 6His-Q-FLAG-tagged KLK5 expressed in baculovirus infected Sf9 insect cells using (Tos-Gly-Pro-Arg)2[R110].2TFA as substrate measured at 30 secs interval for 5 mins using 1 x 10'10M enzyme by FLINT assay"}, "[1]": {"assay": "Genotoxicity in Salmonella typhimurium TA98 in presence of rat S9 fraction by mini-Ames test", "format": "toxicity, subcellular", "conditions": "salmonella enterica subsp. enterica serovar typhimurium"}, "[2]": {"molecular_target": "T2, Suppressor of tumorigenicity 14 protein (Homo sapiens, UniProt Q9Y5Y6)", "T2 sequence (Q9Y5Y6 whole entry)": "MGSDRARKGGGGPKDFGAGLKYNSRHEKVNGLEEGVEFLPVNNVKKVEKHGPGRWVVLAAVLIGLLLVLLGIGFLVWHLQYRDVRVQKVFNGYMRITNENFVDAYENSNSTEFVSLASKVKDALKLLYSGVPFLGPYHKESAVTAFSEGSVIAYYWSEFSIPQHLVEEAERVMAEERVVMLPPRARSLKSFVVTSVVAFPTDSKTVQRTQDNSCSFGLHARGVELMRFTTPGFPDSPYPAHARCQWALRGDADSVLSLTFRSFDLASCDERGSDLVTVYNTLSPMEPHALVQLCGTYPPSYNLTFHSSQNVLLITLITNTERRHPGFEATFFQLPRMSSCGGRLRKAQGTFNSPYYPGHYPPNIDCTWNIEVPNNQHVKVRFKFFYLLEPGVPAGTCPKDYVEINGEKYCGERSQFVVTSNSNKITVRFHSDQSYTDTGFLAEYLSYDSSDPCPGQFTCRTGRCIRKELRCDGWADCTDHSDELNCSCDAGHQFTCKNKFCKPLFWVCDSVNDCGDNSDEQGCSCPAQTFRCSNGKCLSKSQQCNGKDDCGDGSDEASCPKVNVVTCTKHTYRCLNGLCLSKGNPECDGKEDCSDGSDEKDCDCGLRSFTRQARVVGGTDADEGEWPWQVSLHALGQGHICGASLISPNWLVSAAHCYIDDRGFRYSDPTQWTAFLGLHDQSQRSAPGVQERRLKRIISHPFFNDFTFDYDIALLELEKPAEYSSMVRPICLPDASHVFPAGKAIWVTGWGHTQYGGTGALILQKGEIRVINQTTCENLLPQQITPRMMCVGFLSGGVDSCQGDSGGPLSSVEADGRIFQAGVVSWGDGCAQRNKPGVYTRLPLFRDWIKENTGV", "assay": "Inhibition of recombinant human N-terminal Met and 6-His-tagged matriptase (G596 to V855 residues) expressed in Escherichia coli using Boc-QAR-AMC as substrate incubated for 40 mins by FLINT assay"}, "[3]": {"assay": "Genotoxicity in Salmonella typhimurium TA100 in absence of rat S9 fraction by mini-Ames test", "format": "toxicity", "conditions": "salmonella enterica subsp. enterica serovar typhimurium"}, "Kallikrein-1": {"molecular_target": "Kallikrein-1 (Homo sapiens, UniProt P06870)", "sequence (P06870 whole entry, the tested form may be a part)": "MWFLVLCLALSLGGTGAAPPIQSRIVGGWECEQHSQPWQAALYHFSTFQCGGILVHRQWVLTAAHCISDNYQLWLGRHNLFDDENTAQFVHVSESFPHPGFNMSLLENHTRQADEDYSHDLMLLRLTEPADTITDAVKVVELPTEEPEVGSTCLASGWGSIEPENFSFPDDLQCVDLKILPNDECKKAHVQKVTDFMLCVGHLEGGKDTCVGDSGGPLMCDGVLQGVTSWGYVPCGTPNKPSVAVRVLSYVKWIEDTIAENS", "assay": "Inhibition of human recombinant N-terminal His-tagged and enterokinase cleavage site-fused KLK1 (19 to 262 residues) expressed in baculovirus infected Sf9 insect cells using R110 labelled GSK3162232A as substrate measured at 30 secs interval for 5 mins by FLINT assay"}, "Neutrophil elastase": {"molecular_target": "T3, Neutrophil elastase (Homo sapiens, UniProt P08246)", "T3 sequence (P08246 whole entry)": "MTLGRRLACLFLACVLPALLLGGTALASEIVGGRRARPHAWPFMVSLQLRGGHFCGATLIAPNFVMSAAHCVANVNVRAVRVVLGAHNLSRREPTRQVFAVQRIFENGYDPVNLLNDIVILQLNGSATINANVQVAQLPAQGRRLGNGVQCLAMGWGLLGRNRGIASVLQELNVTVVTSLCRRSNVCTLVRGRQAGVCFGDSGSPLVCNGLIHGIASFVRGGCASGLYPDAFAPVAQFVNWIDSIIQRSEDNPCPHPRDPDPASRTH", "assay": "Inhibition of human neutrophil elastase using MeOSuc-AAPV-AMC as substrate incubated for 40 mins by FLINT assay"}, "[4]": {"assay": "Genotoxicity in Salmonella typhimurium TA98 in absence of rat S9 fraction by mini-Ames test", "format": "toxicity", "conditions": "salmonella enterica subsp. enterica serovar typhimurium"}, "[5]": {"assay": "Genotoxicity in Salmonella typhimurium TA1535 in absence of rat S9 fraction by mini-Ames test", "format": "toxicity", "conditions": "salmonella enterica subsp. enterica serovar typhimurium"}, "[6]": {"assay": "Genotoxicity in Salmonella typhimurium TA1537 in absence of rat S9 fraction by mini-Ames test", "format": "toxicity", "conditions": "salmonella enterica subsp. enterica serovar typhimurium"}, "Kallikrein-14": {"molecular_target": "T4, Kallikrein-14 (Homo sapiens, UniProt Q9P0G3)", "T4 sequence (Q9P0G3 whole entry)": "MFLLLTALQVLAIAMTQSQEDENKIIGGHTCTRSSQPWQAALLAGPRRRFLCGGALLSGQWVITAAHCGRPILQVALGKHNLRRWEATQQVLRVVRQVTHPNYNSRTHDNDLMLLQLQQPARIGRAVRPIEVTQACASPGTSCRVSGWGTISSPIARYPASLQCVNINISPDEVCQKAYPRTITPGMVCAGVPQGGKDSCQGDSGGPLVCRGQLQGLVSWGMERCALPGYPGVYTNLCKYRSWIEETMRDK", "assay": "Inhibition of recombinant human C-terminal 10-His-tagged KLK14 (Q19 to M248 residues) expressed in mouse NS0 cells using BOC-VPR-AMC as substrate incubated for 40 mins by FLINT assay"}, "Kallikrein-7": {"molecular_target": "Kallikrein-7 (Homo sapiens, UniProt P49862)", "sequence (P49862 whole entry)": "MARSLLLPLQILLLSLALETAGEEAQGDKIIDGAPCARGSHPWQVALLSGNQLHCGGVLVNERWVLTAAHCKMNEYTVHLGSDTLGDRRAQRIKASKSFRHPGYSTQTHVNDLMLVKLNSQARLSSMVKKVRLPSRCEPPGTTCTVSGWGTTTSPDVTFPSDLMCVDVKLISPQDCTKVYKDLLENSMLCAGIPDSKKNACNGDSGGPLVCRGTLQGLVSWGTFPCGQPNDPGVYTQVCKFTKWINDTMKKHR", "assay": "Inhibition of recombinant human C-terminal 10-His-tagged KLK7 (Glu23 to His252 residues) expressed in mouse NS0 cells using 5-FAM-E-A-L-Y-L-V-S-G-C(5-TAMRA) as substrate incubated for 40 mins by FLINT assay"}, "Plasma kallikrein": {"molecular_target": "Plasma kallikrein (Homo sapiens, UniProt P03952)", "sequence (P03952 20-390 limits assumed)": "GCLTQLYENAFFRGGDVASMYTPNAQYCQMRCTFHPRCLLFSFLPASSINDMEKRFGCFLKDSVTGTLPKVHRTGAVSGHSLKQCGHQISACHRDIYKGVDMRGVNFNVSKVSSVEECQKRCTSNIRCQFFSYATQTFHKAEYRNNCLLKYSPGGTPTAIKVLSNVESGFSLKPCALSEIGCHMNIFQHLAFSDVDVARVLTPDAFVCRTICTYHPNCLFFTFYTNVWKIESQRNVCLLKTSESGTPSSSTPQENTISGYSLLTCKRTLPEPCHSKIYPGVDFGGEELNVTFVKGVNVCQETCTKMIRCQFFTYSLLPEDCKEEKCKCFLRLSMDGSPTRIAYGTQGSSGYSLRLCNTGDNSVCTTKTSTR", "sequence (P03952 391-638 limits assumed)": "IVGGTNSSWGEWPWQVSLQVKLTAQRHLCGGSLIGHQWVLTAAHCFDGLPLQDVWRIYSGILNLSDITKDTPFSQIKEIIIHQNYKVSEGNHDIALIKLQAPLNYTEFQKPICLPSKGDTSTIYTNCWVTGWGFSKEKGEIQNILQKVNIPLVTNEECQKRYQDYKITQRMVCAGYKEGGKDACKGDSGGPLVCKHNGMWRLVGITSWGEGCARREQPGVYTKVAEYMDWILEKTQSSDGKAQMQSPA", "assay": "Inhibition of human C-terminal 6-His-tagged KLKB1 (G20-A638 residues) expressed in mouse NS0 cells using PFR-AMC as substrate incubated for 40 mins by FLINT assay"}, "[7]": {"assay": "Solubility of the compound in Britton-Robinson buffer at pH 6 measured after 12 hrs", "format": "physicochemical", "outline": "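Solubility was measured in Britton-Robinson buffers spanning pH 2 to pH 8. Readings were taken after 12 h and 24 h and reported in mg/mL.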"}, "[8]": {"assay": "Genotoxicity in Salmonella typhimurium TA1535 in presence of rat S9 fraction by mini-Ames test", "format": "toxicity, subcellular", "conditions": "salmonella enterica subsp. enterica serovar typhimurium"}, "[9]": {"molecular_target": "Urokinase-type plasminogen activator (Homo sapiens, UniProt P00749)", "assay": "Inhibition of recombinant human C-terminal 10-His-tagged urokinase (M1 to L431 residues) expressed in mouse NS0 cells using Z-GGR-AMC as substrate incubated for 40 mins by FLINT assay"}},
  "note": "pIC50: −log10 of the molar value.",
  "data": [
    {"smiles": "Cl.N=C(N)c1ccc([C@H]2Cc3ccc(C(F)(F)F)cc3B(O)O2)cc1OCc1cccnc1", "values": [
      {"measurement": "pIC50", "setting": "Kallikrein-5", "result": "> 9.50"},
      {"measurement": "Activity", "setting": "[1]", "result": "Non-Toxic"},
      {"measurement": "pIC50", "setting": "[2]", "result": 5.90},
      {"measurement": "Activity", "setting": "[3]", "result": "Non-Toxic"},
      {"measurement": "pIC50", "setting": "Kallikrein-1", "result": 6.60},
      {"measurement": "pIC50", "setting": "Neutrophil elastase", "result": "< 4.00"},
      {"measurement": "Activity", "setting": "[4]", "result": "Non-Toxic"},
      {"measurement": "Activity", "setting": "[5]", "result": "Non-Toxic"},
      {"measurement": "Activity", "setting": "[6]", "result": "Non-Toxic"},
      {"measurement": "pIC50", "setting": "Kallikrein-14", "result": 7.50},
      {"measurement": "pIC50", "setting": "Kallikrein-7", "result": 4.10},
      {"measurement": "pIC50", "setting": "Plasma kallikrein", "result": 7.70},
      {"measurement": "solubility at 12 h", "setting": "[7]", "result": 3200, "unit": "µg/mL"},
      {"measurement": "Activity", "setting": "[8]", "result": "Non-Toxic"},
      {"measurement": "pIC50", "setting": "[9]", "result": 5.10}
    ]}
  ]
}
